Key:
Type in all cases: functional
Details in all cases: read-out: Activity
NCI-H226 = assay: Cytotoxicity against human NCI-H226 cells assessed as cell growth at 10 uM
Summary of the method: (§1)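 NCI-60 screen: cells grown in RPMI 1640 with 5% FBS and 2 mM L-glutamine, plated at 5000–40,000 cells/well according to doubling time, and preincubated 24 h at 37 °C, 5% CO2. The single 10 µM dose (DMSO stock) was added, then incubated 48 h. Cells were TCA-fixed and stained with 0.4% SRB, read at 515 nm, and growth % calculated against time-zero and control plates.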

BT-549 = assay: Cytotoxicity against human BT549 cells assessed as cell growth at 10 uM
Summary of the method: (§2)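 Single-dose NCI-60 screen at 10 µM. Cells were grown in RPMI 1640 with 5% FBS and 2 mM L-glutamine, then treated for 48 h at 37 °C. Protein was measured by SRB staining with absorbance at 515 nm. Percentage growth was recorded, and inhibition percentage was calculated as 100 minus growth percentage.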

UO-31 = assay: Cytotoxicity against human UO31 cells assessed as cell growth at 10 uM; summary of the method: as §1
SK-MEL-28 = assay: Cytotoxicity against human SK-MEL-28 cells assessed as cell growth at 10 uM; summary of the method: as §1
[1] = Cytotoxicity against human […] cells assessed as cell growth at 10 uM; summary of the method: as §1
SNB-75 = assay: Cytotoxicity against human SNB75 cells assessed as cell growth at 10 uM; summary of the method: as §1
HOP-92 = assay: Cytotoxicity against human HOP92 cells assessed as cell growth at 10 uM; summary of the method: as §2
HCC 2998 = assay: Cytotoxicity against human HCC2998 cells assessed as cell growth at 10 uM; summary of the method: as §2
HT-29 = assay: Cytotoxicity against human HT-29 cells assessed as cell growth at 10 uM; summary of the method: as §2
MOLT-4 = assay: Cytotoxicity against human MOLT4 cells assessed as cell growth at 10 uM; summary of the method: as §1
SN12C = assay: Cytotoxicity against human SN12C cells assessed as cell growth at 10 uM; summary of the method: as §1
DU-145 = assay: Cytotoxicity against human DU145 cells assessed as cell growth at 10 uM; summary of the method: as §2
M14 = assay: Cytotoxicity against human M14 cells assessed as cell growth at 10 uM; summary of the method: as §1
NCI-H23 = assay: Cytotoxicity against human NCI-H23 cells assessed as cell growth at 10 uM; summary of the method: as §1
RXF 393 = assay: Cytotoxicity against human RXF393 cells assessed as cell growth at 10 uM; summary of the method: as §1
HCT-15 = assay: Cytotoxicity against human HCT15 cells assessed as cell growth at 10 uM; summary of the method: as §2
OVCAR-3 = assay: Cytotoxicity against human OVCAR-3 cells assessed as cell growth at 10 uM; summary of the method: as §1
KM12 = assay: Cytotoxicity against human KM12 cells assessed as cell growth at 10 uM; summary of the method: as §1
OVCAR-4 = assay: Cytotoxicity against human OVCAR4 cells assessed as cell growth at 10 uM; summary of the method: as §1
ACHN = assay: Cytotoxicity against human ACHN cells assessed as cell growth at 10 uM; summary of the method: as §2
MDA-MB-231 = assay: Cytotoxicity against human MDA-MB-231 cells assessed as cell growth at 10 uM; summary of the method: as §1
COLO 205 = assay: Cytotoxicity against human COLO205 cells assessed as cell growth at 10 uM; summary of the method: as §2
HCT-116 = assay: Cytotoxicity against human HCT116 cells assessed as cell growth at 10 uM; summary of the method: as §2
MDA-MB-435 = assay: Cytotoxicity against human MDA-MB-435 cells assessed as cell growth at 10 uM; summary of the method: as §1
A549 = assay: Cytotoxicity against human A549 cells assessed as cell growth at 10 uM; summary of the method: as §2
MCF7 = assay: Cytotoxicity against human MCF7 cells assessed as cell growth at 10 uM; summary of the method: as §1
SF-539 = assay: Cytotoxicity against human SF539 cells assessed as cell growth at 10 uM; summary of the method: as §1
HOP-62 = assay: Cytotoxicity against human HOP62 cells assessed as cell growth at 10 uM; summary of the method: as §2
SK-OV-3 = assay: Cytotoxicity against human SKOV3 cells assessed as cell growth at 10 uM; summary of the method: as §1
OVCAR-5 = assay: Cytotoxicity against human OVCAR5 cells assessed as cell growth at 10 uM; summary of the method: as §1
PC-3 = assay: Cytotoxicity against human PC3 cells assessed as cell growth at 10 uM; summary of the method: as §1

Q: Which growth at 10 µM (NCI-H226) does the source give for `COc1cc(C)cc(-c2nn(CC#N)cc2-c2ccnc(-c3ccc(Oc4ccccc4)cc3)c2)c1` here?
A: 66.5%

Q: What about the growth at 10 µM (BT-549) of the same compound?
A: 96.3%

Q: And the growth at 10 µM (UO-31)?
A: 84.8%

Q: What about the growth at 10 µM (SK-MEL-28) of the same compound?
A: 104%

Q: What about the growth at 10 µM [1] of the same compound?
A: 83%

Q: And the growth at 10 µM (SNB-75)?
A: 74.4%

Q: What about the growth at 10 µM (HOP-92) of the same compound?
A: 85.5%

Q: What about the growth at 10 µM (HCC 2998) of the same compound?
A: 93.9%

Q: And the growth at 10 µM (HT-29)?
A: 73.9%

Q: And the growth at 10 µM (MOLT-4)?
A: 73.7%

Q: What about the growth at 10 µM (SN12C) of the same compound?
A: 84.8%

Q: And the growth at 10 µM (DU-145)?
A: 105%

Q: What about the growth at 10 µM (M14) of the same compound?
A: 102%

Q: What about the growth at 10 µM (NCI-H23) of the same compound?
A: 88.3%

Q: And the growth at 10 µM (RXF 393)?
A: 64.2%

Q: And the growth at 10 µM (HCT-15)?
A: 71%

Q: What about the growth at 10 µM (OVCAR-3) of the same compound?
A: 109%

Q: What about the growth at 10 µM (KM12) of the same compound?
A: 100%

Q: What about the growth at 10 µM (OVCAR-4) of the same compound?
A: 82.9%

Q: And the growth at 10 µM (ACHN)?
A: 85.4%

Q: And the growth at 10 µM (MDA-MB-231)?
A: 88.6%

Q: What about the growth at 10 µM (COLO 205) of the same compound?
A: 98.6%

Q: What about the growth at 10 µM (HCT-116) of the same compound?
A: 81.8%

Q: What about the growth at 10 µM (MDA-MB-435) of the same compound?
A: 98.1%

Q: What about the growth at 10 µM (A549) of the same compound?
A: 85.8%

Q: And the growth at 10 µM (MCF7)?
A: 72.1%

Q: What about the growth at 10 µM (SF-539) of the same compound?
A: 95.3%

Q: And the growth at 10 µM (HOP-62)?
A: 96.1%

Q: What about the growth at 10 µM (SK-OV-3) of the same compound?
A: 95.4%

Q: What about the growth at 10 µM (OVCAR-5) of the same compound?
A: 90.2%

Q: What about the growth at 10 µM (PC-3) of the same compound?
A: 91.9%

Reference: ChEMBL document CHEMBL1165950, “Design and synthesis of new potent anticancer pyrazoles with high FLT3 kinase inhibitory selectivity” (Bioorg Med Chem, 2010)
